One block for each compound: values may come before it.
Assays:
[1] = biological target: T1, C-X-C chemokine receptor type 4 (Homo sapiens, UniProt P61073); test: Displacement of [125I]CXCL12 from CXCR4 in human CEM cells; assay type: cell-based, CCRF-CEM
In short: (§1)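 Scintillation proximity assay. Membranes come from CEM cells (human CXCR4) or IR983F cells (rat CXCR4), prepared by homogenization in 20 mM HEPES, 1 mM EDTA pH 7.4 and stored at -80 °C. Nonspecific binding is defined with 400 nM unlabeled CXCL12. Incubation is 2 h at room temperature with shaking, then scintillation counting.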

[2] = biological target: T1, C-X-C chemokine receptor type 4; test: Activity at CXCR4 in human CEM cells assessed as inhibition of CXCL12-induced calcium mobilization; assay type: functional, cell-based, CCRF-CEM
In short: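 CEM cells are loaded with 4 µM Fluo-4 for 1 h at 37 °C, washed, then preincubated with antagonist for 2 h. Wells are run in quadruplicate on FLIPR.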

[3] = test system: Human immunodeficiency virus 1; test: Antiviral activity against X4-tropic HIV1 3B assessed as inhibition of viral attachment; assay type: functional, organism-based; conditions: Human immunodeficiency virus 1, 3B
[4] = biological target: C-X-C chemokine receptor type 4 (Rattus norvegicus, UniProt O08565); test: Displacement of [125I]CXCL12 from CXCR4 in rat IR983F cells; assay type: cell-based; in short: as §1
C-X-C chemokine receptor type 4 (Rattus norvegicus, UniProt O08565), sequence (O08565 whole entry): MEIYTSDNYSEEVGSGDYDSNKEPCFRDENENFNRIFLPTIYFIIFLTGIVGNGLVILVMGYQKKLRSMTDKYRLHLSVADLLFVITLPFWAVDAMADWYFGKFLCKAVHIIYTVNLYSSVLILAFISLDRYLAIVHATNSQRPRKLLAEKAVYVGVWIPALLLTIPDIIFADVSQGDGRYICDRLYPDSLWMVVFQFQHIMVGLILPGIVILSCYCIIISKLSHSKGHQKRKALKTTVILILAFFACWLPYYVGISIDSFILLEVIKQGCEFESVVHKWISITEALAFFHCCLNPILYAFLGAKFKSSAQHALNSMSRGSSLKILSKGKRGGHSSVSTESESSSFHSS

[5] = test system: Blood; test: Inhibition of CXCL12-induced actin polymerization in human whole blood; assay type: functional, tissue-based
In short: (§2)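 EDTA whole blood (100 µL) is preincubated with inhibitor diluted in PBS for 10 min at room temperature. CXCL12 (100 nM final) is added for 25 s at ambient temperature. […] Neutrophil F-actin is read by flow cytometry.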

[6] = test system: Blood; test: Inhibition of CXCL12-induced actin polymerization in rat whole blood; assay type: functional, tissue-based; in short: as §2
[7] = biological target: T2, Cytochrome P450 1A2 (Homo sapiens, UniProt P05177); test: Inhibition of CYP1A2; assay type: ADME
T2 sequence (P05177 whole entry): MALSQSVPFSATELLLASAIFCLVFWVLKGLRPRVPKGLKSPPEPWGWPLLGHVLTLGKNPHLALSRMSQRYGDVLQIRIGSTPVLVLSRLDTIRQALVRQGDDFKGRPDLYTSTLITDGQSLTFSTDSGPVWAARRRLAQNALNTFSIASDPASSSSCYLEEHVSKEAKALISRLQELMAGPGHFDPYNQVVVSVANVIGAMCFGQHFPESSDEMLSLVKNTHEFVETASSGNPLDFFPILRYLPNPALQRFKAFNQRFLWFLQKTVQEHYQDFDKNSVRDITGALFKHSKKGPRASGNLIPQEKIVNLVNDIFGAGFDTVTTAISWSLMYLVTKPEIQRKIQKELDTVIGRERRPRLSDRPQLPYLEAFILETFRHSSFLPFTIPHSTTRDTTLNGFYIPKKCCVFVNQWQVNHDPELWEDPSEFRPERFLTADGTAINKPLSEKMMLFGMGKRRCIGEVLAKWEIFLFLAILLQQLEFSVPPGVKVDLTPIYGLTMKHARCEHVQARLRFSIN

[8] = biological target: Cytochrome P450 2C9 (Homo sapiens, UniProt P11712); test: Inhibition of CYP2C9; assay type: ADME
Cytochrome P450 2C9, sequence (P11712 whole entry): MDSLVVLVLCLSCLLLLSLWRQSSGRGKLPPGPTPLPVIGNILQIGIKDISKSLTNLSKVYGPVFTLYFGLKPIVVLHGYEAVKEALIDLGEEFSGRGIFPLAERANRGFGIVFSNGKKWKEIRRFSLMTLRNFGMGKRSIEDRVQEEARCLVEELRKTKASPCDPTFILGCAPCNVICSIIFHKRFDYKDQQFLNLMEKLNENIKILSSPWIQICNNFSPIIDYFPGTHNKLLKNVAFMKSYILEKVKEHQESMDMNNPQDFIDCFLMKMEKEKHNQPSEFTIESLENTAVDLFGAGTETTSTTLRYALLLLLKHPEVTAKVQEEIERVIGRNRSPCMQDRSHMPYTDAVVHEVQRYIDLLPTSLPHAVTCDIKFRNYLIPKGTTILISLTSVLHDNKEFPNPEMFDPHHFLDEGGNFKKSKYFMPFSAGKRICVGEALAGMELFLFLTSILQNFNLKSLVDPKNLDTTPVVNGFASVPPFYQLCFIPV

[9] = biological target: Cytochrome P450 2C19 (Homo sapiens, UniProt P33261); test: Inhibition of CYP2C19; assay type: ADME
Cytochrome P450 2C19, sequence (P33261 whole entry): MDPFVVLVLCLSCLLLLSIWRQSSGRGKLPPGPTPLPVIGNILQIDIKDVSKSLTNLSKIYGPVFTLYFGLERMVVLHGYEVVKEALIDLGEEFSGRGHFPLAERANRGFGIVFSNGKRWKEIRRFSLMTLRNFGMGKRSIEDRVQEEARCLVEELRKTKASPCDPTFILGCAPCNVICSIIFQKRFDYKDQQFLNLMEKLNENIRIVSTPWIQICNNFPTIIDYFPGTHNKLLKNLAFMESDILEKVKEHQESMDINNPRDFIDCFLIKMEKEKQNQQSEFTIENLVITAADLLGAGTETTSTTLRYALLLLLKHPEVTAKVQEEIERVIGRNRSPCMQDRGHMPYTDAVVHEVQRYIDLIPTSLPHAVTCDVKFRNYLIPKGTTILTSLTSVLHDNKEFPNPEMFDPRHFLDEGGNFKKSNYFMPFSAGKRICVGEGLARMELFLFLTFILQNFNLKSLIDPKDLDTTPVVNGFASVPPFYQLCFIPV

[10] = biological target: Cytochrome P450 3A4 (Homo sapiens, UniProt P08684); test: Inhibition of CYP3A4; assay type: ADME
Cytochrome P450 3A4, sequence (P08684 whole entry): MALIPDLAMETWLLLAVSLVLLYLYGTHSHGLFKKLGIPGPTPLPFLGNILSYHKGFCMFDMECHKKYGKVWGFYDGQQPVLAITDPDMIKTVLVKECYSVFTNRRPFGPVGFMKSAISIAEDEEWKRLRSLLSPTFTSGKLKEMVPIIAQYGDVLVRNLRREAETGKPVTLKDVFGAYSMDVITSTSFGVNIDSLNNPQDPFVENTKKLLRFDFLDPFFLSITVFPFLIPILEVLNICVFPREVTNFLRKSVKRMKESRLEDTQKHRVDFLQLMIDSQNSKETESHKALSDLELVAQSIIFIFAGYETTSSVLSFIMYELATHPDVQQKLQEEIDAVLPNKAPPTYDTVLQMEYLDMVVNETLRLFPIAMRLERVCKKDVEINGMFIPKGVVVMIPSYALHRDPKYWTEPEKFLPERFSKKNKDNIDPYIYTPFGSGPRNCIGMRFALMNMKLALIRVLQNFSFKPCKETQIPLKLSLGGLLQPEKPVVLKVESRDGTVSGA

[11] = Dissociation constant, pKa of the compound; assay type: physicochemical
[12] = Partition coefficient, log P of the compound; assay type: physicochemical; conditions: octanol/water
[13] = Distribution coefficient, log D of the compound; assay type: physicochemical; conditions: octanol/water
[14] = Intrinsic clearance in human liver microsomes; assay type: ADME, Microsome
In short: (§3)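 Compound is incubated with human or rat liver microsomes; intrinsic clearance is given in µL min-1 mg-1.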

[15] = Intrinsic clearance in rat liver microsomes; assay type: ADME, Microsome; in short: as §3
[16] = Solubility in pH 1.0 buffer; assay type: physicochemical
[17] = Solubility in pH 6.8 buffer; assay type: physicochemical
[18] = Fraction unbound in human serum; assay type: ADME, cell-free
[19] = Fraction unbound in rat serum; assay type: ADME, cell-free
[20] = biological target: T3, C-C chemokine receptor type 4 (Homo sapiens, UniProt P51679); test: Inhibition of CCR4
T3 sequence (P51679 whole entry): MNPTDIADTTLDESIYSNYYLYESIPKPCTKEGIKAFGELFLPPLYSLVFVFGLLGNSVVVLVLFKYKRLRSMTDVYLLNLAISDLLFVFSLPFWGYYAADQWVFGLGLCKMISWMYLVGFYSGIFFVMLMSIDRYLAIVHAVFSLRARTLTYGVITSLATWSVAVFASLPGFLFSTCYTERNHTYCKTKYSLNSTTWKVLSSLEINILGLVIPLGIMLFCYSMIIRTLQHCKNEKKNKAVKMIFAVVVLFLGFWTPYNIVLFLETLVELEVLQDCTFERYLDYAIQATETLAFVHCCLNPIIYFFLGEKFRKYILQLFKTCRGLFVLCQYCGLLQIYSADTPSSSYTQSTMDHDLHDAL

[21] = biological target: C-C chemokine receptor type 5 (Homo sapiens, UniProt P51681); test: Inhibition of CCR5
C-C chemokine receptor type 5, sequence (P51681 whole entry): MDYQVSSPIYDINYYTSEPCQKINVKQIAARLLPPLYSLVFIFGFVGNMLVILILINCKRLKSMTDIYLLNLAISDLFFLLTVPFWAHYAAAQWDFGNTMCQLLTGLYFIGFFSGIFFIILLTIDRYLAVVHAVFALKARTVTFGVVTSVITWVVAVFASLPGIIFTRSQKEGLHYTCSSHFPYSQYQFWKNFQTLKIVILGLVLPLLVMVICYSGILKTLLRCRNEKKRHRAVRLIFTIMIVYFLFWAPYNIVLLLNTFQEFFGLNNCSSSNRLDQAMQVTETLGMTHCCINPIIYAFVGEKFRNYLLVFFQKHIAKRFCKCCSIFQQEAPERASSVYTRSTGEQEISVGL

[22] = biological target: T4, C-C chemokine receptor type 7 (Homo sapiens, UniProt P32248); test: Inhibition of CCR7
T4 sequence (P32248 whole entry): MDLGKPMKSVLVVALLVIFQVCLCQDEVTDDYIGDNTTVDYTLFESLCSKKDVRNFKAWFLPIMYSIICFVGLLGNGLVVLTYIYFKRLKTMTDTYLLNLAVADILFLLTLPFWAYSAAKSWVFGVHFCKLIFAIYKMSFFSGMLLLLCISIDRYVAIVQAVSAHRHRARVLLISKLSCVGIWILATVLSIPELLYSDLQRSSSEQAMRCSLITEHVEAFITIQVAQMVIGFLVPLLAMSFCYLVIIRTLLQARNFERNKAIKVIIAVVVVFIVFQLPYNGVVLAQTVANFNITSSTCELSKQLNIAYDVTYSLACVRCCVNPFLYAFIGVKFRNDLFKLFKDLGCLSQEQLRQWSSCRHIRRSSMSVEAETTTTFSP

[23] = biological target: T5, C-C chemokine receptor type 9 (Homo sapiens, UniProt P51686); test: Inhibition of CCR9
T5 sequence (P51686 whole entry): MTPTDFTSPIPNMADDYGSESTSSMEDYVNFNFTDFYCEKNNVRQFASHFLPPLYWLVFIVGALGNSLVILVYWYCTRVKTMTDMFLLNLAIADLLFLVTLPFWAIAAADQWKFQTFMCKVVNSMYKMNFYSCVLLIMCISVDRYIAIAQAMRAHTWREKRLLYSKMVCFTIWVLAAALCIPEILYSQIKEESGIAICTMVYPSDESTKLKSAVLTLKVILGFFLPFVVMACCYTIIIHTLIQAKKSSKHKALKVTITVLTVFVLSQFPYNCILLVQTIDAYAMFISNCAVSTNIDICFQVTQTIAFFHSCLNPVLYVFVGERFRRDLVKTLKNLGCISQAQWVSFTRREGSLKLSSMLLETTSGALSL

[24] = biological target: T6, C-X-C chemokine receptor type 2 (Homo sapiens, UniProt P25025); test: Inhibition of CXCR2
T6 sequence (P25025 whole entry): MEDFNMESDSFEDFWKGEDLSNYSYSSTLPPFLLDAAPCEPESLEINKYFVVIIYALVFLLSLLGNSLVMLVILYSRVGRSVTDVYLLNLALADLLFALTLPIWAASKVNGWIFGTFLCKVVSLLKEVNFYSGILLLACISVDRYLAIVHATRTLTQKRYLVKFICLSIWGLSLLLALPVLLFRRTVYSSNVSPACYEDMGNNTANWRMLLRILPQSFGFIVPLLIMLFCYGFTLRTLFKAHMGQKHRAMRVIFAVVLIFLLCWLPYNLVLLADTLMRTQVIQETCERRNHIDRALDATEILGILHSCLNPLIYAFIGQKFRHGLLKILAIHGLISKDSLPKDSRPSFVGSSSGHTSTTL

[25] = Oral bioavailability in Lewis rat at 10 mg/kg; assay type: ADME, organism-based; conditions: in vivo
[26] = Tmax in Lewis rat at 10 mg/kg, po; assay type: ADME, organism-based; parameters: dose 10 mg/kg, route oral; conditions: in vivo
[27] = Half life in Lewis rat at 10 mg/kg, po; assay type: ADME, organism-based; parameters: dose 10 mg/kg, route oral; conditions: in vivo
[28] = Drug level in Lewis rat blood at 30 mg/kg/day administered through osmotic pump for 5 days; assay type: ADME, organism-based; conditions: other: administered through osmotic pump, read-out: Drug uptake
In short: (§4)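 Lewis rats (n = 3) receive 30 mg/kg·d via osmotic pumps for 5 days. Blood is sampled on day 5 and analyzed ex vivo.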

[29] = test system: Rattus norvegicus; test: Reduction in actin polymerization in Lewis rat blood at 30 mg/kg/day administered through osmotic pump for 5 days relative to control; assay type: functional; parameters: scale not given: the % may be the effect or the level left; in short: as §4
[30] = biological target: Cytochrome P450 2D6 (Homo sapiens, UniProt P10635); test: Inhibition of CYP2D6; assay type: ADME
Cytochrome P450 2D6, sequence (P10635 whole entry): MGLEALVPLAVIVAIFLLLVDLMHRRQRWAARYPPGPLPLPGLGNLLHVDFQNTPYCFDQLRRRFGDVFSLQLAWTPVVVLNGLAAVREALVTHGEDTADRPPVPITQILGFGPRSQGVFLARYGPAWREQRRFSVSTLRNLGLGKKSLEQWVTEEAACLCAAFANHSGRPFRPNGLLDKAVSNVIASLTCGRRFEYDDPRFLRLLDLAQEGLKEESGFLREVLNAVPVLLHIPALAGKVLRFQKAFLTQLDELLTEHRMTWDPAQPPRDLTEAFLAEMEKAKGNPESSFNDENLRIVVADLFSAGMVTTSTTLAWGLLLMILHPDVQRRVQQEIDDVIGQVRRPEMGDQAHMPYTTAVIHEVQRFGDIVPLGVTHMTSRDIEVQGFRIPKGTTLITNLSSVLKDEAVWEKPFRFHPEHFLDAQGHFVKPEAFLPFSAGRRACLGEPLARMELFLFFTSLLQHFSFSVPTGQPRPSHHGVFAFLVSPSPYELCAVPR

T1 sequence (P61073 whole entry): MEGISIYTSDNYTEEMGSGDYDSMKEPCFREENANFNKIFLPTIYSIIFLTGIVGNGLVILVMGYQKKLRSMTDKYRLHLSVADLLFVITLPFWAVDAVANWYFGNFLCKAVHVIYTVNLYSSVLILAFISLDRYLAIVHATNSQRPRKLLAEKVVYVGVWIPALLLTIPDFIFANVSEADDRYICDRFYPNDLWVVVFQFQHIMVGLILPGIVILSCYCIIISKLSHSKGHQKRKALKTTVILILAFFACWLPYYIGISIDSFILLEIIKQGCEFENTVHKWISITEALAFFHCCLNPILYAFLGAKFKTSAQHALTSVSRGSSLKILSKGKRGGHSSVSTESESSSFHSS

IC50 [1]: 28 nM | IC50 [2]: 6.6 nM | IC50 [3]: 40 nM | IC90 [3]: 1140 nM
SMILES: C1=C(CSC(=NC2CCCCC2)NC2CCCCCC2)N2CCN=C2S1

IC50 [1]: 48 nM | IC50 [4]: 55 nM | IC50 [2]: 11 nM | IC50 [5]: 32 nM | IC50 [6]: 86 nM | IC50 [7]: > 10000 nM | IC50 [8]: > 10000 nM | IC50 [9]: > 10000 nM | IC50 [10]: 3860 nM | pKa [11]: 7.7 | logP [12]: 3.5 | logD [13]: -0.2 | microsomal CLint [14]: 51 µL/min/mg | microsomal CLint [15]: 411 µL/min/mg | solubility [16]: > 5000 µg/mL | solubility [17]: > 5000 µg/mL | fraction unbound [18]: 0.29 | fraction unbound [19]: 0.54 | IC50 [20]: > 3000 nM | IC50 [21]: > 3000 nM | IC50 [22]: > 3000 nM | IC50 [23]: > 3000 nM | IC50 [24]: > 3000 nM | bioavailability [25]: 14% | Tmax [26]: 0.5 h | half-life [27]: 7.2 h | concentration at 120 h [28]: 1000 nM | IC50 [3]: 40 nM | IC90 [3]: 720 nM
SMILES: C1=C(CS/C(=N\C2CCCCC2)NC2CCCCC2)N2CCN=C2S1
Activity [29]: >80%

IC50 [1]: 25 nM | IC50 [2]: 3.1 nM | IC50 [3]: 50 nM | IC90 [3]: 820 nM
SMILES: C1=C(CS/C(=N\C2CCCCCC2)NC2CCCCCC2)N2CCN=C2S1

IC50 [1]: 372 nM | IC50 [2]: 173 nM | IC50 [3]: 470 nM | IC90 [3]: > 100000 nM
SMILES: C1=C(CSC(=NC2CCCCC2)NC2CCCC2)N2CCN=C2S1

IC50 [4]: 11 nM | IC50 [7]: > 10000 nM | IC50 [8]: > 10000 nM | IC50 [9]: 5200 nM | IC50 [30]: 400 nM | IC50 [10]: > 10000 nM | pKa [11]: 8 | logP [12]: 4.5 | logD [13]: 1.2 | microsomal CLint [14]: 149 µL/min/mg | microsomal CLint [15]: 342 µL/min/mg | solubility [16]: > 5000 µg/mL | solubility [17]: > 5000 µg/mL | fraction unbound [18]: 0.2 | fraction unbound [19]: 0.46 | bioavailability [25]: 32% | Tmax [26]: 0.5 h | half-life [27]: 7.6 h | IC50 [3]: 7 nM | IC90 [3]: 100 nM
SMILES: CC1(C)CN2C(CS/C(=N\C3CCCCC3)NC3CCCCC3)=CSC2=N1

IC50 [1]: 8.8 nM | IC50 [2]: 2.1 nM | IC50 [3]: 10 nM | IC90 [3]: 130 nM
SMILES: CC1(C)CN2C(CS/C(=N\C3CCCCCC3)NC3CCCCCC3)=CSC2=N1

Continued, compound first:

SMILES: C/N=c1/scc(CS/C(=N\C2CCCCC2)NC2CCCCC2)n1C
IC50 [1]: > 10000 nM | IC50 [2]: 9130 nM

SMILES: C1=C(CS/C(=N\C2CCCCC2)Nc2ccccc2)N2CCN=C2S1
IC50 [1]: > 10000 nM | IC50 [2]: 5270 nM

SMILES: CC(C)(C)C1CCC(NC(=NC2CCCCC2)SCC2=CSC3=NCCN23)CC1 (configuration not stated)
IC50 [1]: 1530 nM | IC50 [2]: 437 nM

SMILES: CC(C)/N=C(/NC(C)C)SCC1=CSC2=NCCN12
IC50 [1]: > 10000 nM

SMILES: C1=C(CS/C(=N\C2CCCC2)NC2CCCC2)N2CCN=C2S1
IC50 [1]: 3830 nM | IC50 [2]: 493 nM

SMILES: c1ccc(CNC(=NC2CCCCC2)SCC2CSC3=NCCN32)cc1 (configuration not stated)
IC50 [1]: 10000 nM | IC50 [2]: 2220 nM
